Measured values from BindingDB's records for doi:10.1016/j.bmcl.2018.01.022 (Temple University, 2018).

Target: T1, Ribonuclease P protein component (Staphylococcus aureus, UniProt P0A0H5)
T1 sequence (P0A0H5 whole entry): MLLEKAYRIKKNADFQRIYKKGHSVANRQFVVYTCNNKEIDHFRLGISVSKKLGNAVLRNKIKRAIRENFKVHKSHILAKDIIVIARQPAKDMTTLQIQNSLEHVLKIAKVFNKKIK
Assay: Inhibition of Staphylococcus aureus RnpA-mediated mRNA degradation after 15 to 30 mins by ethidium bromide staining based agarose gel electrophoresis
How it was run: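 Recombinant S. aureus RnpA protein of ≥97% purity was tested in vitro for inhibition of its mRNA degradation activity, following the procedure previously described.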

CC(C)c1ccc(OCC(=O)NNC(=S)NC(=O)c2ccno2)cc1
IC50: > 500 µM
